Assay results from ChEMBL document CHEMBL1125740, “Heterocyclic quinones. 17. A new in vivo active antineoplastic drug: 6,7-bis(1-aziridinyl)-4-[[3-(N,N-dimethylamino)propyl]amino]-5,8- quinazolinedione” (J Med Chem, 1991).
Where “and” joins values, the source holds several entries; their conditions need not be identical. Identical values can stand only once.

Assays:
L1210 [1] = assay: Compound was evaluated in vivo for antitumor activity after intraperitoneal administration against L1210(935) for total dose at an optimal dose of 0.25 mg/kg/injection at 1,4,7,11day schedule.; format: functional, Mus musculus
Outline: (§1)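 L1210 leukemia, maintained in DBA/2 mice, was given ip as 10⁵ cells on day 0 to F1 hybrid or strain-of-origin mice over 18 g, in groups of 8. Dosing was ip from day 1, and mortality was checked daily. Median day of death counts dying mice only. %ILS = 100×(treated − control median day of death)/control median. Tumor-free survivors were counted on day 60. Weight change is g/mouse at nadir.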

L1210 [2] = assay: Compound was evaluated in vivo for antitumor activity after intraperitoneal administration against L1210(935)for change in body weight at an optimal dose of 0.1 mg/kg/injection at 1-4 day schedule.; format: functional, Mus musculus; outline: as §1
L1210 [3] = assay: Compound was evaluated in vivo for antitumor activity after intraperitoneal administration against L1210(935)for % increase in life span at an optimal dose of 0.2 mg/kg/injection at 1-4 day schedule.; format: functional; conditions: Mus musculus, L1210, ip; outline: as §1
[4] = Compound was evaluated in vivo for antitumor activity against Glasgow osteogenic sarcoma after injecting the compound intravenously for optimal dose; format: functional, Mus musculus
Outline: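 Glasgow osteogenic sarcoma in C57Bl/6-derived hosts: 30-60 mg fragments implanted sc by trocar on day 0. Drug given iv on days 3, 6 and 9, 7 mice per group. Tumors measured by caliper. Median tumor burden recorded on day 10. Body weight change per mouse recorded at nadir. Toxicity-related deaths counted.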

[5] = Compound was evaluated in vivo for antitumor activity against Lewis Lung cercinoma after injecting the compound intravenously for toxicity related death.; format: functional, Mus musculus
Outline: (§2)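 Lewis lung carcinoma: 10^6 cells implanted im into C57Bl/6-derived hosts. Drug given iv on days 5, 9 and 13, 10 mice per group. Median tumor burden and weight nadir recorded. Survivors were killed on day 19, and their lungs were fixed in Fekete solution so that macroscopic metastases could be counted.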

P388 [6] = assay: Compound was evaluated in vivo for antitumor activity after intraperitoneal administration against P388/L-PAM(14) for mortality range at an optimal dose of 0.1 mg/kg/injection at 1,2,3,4 day schedule.; format: functional, Mus musculus
L1210 [7] = assay: Inhibitory activity against L1210 cell growth; format: functional, cell-based; conditions: Mus musculus
Outline: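 L1210 cells were grown in RPMI 1640 with 2 mM glutamine and 20% heat-inactivated horse serum at 37 °C under 5% CO2. Drug was added in DMSO (0.5% final) to exponential cells seeded at 0.8×10^5 cells/mL. Coulter counts were done in triplicate at 48 h. IC50 was taken from a regression of probit % growth inhibition against log dose, from one experiment.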

P388 [8] = assay: Compound was evaluated in vivo for antitumor activity after intraperitoneal administration against P388 (1313) for total dose at an optimal dose of 0.2 mg/kg/injection; format: functional, Mus musculus
[9] = Compound was evaluated in vivo for antitumor activity against Lewis Lung cercinoma after injecting the compound intravenously for median tumor burden; format: functional, Mus musculus; outline: as §2
P388 [10] = assay: Compound was evaluated in vivo for antitumor activity after intraperitoneal administration against P388/L-PAM(14) for change in body weight at an optimal dose of 0.5 mg/kg/injection at one day schedule.; format: functional, Mus musculus
[11] = Compound was evaluated in vivo for antitumor activity against colon adenocarcinoma 38 after injecting the compound intravenously for optimal dose; format: functional, Mus musculus
L1210 [12] = assay: Compound was evaluated in vivo for antitumor activity after intraperitoneal administration against L1210(935)for % increase in life span at an optimal dose of 0.25 mg/kg/injection at 1,4,7,11day schedule.; format: functional; conditions: Mus musculus, L1210, ip; outline: as §1
L1210 [13] = assay: Compound was evaluated in vivo for antitumor activity after intraperitoneal administration against L1210(935) for median day of death at an optimal dose of 0.4 mg/kg/injection at 1-4 day schedule.; format: functional, Mus musculus; outline: as §1
B16 [14] = assay: Compound was evaluated in vivo for antitumor activity against B16 melanoma 1 after injecting the compound intravenously for total dose.; format: functional, Mus musculus
P388 [15] = assay: Compound was evaluated in vivo for antitumor activity after intraperitoneal administration against P388/L-PAM(14) for change in body weight at an optimal dose of 0.4 mg/kg/injection at 1,2,3,4 day schedule.; format: functional, Mus musculus
[16] = Compound was evaluated in vivo for antitumor activity against Glasgow osteogenic sarcoma after injecting the compound intravenously for percent T/C (value in parentheses indicates the day of evaluation); format: functional, Mus musculus
B16 [17] = assay: Compound was evaluated in vivo for antitumor activity against B16 melanoma after injecting the compound intravenously for median tumor burden; format: functional, Mus musculus
Outline: (§3)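 30-60 mg tumor fragments implanted sc by trocar on day 0 into C57Bl/6-derived hosts (B16) or C3H/He-derived hosts (16/C). Drug given iv on days 6, 9 and 13 (B16) or 6, 9 and 12 (16/C), 10 mice per group. Tumors measured by caliper. T/C % taken from median tumor burden of treated vs control groups on day 15 (B16) or day 14 (16/C). Body weight change per mouse recorded at nadir.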

L1210 [18] = assay: Compound was evaluated in vivo for antitumor activity after intraperitoneal administration against L1210(935)for change in body weight at an optimal dose of 1 mg/kg/injection at 1 day schedule.; format: functional, Mus musculus; outline: as §1
P388 [19] = assay: Compound was evaluated in vivo for antitumor activity after intraperitoneal administration against P388 (1303) for median day of death at an optimal dose of 0.75 mg/kg/injection; format: functional, Mus musculus
[20] = Compound was evaluated in vivo for antitumor activity against colon adenocarcinoma 38 after injecting the compound intravenously for total dose.; format: functional, Mus musculus
P388 [21] = assay: Compound was evaluated in vivo for antitumor activity after intraperitoneal administration against P388/L-PAM(14) for mortality range at an optimal dose of 0.125 mg/kg/injection at 1,4,7,11 day schedule.; format: functional, Mus musculus
L1210 [22] = assay: Compound was evaluated in vivo for antitumor activity after intraperitoneal administration against L1210(935) for total dose at an optimal dose of 1 mg/kg/injection at 1 day schedule.; format: functional, Mus musculus; outline: as §1
L1210 [23] = assay: Compound was evaluated in vivo for antitumor activity after intraperitoneal administration against L1210(935)for % increase in life span at an optimal dose of 0.4 mg/kg/injection at 1-4 day schedule.; format: functional; conditions: Mus musculus, L1210, ip; outline: as §1
L1210 [24] = assay: Compound was evaluated in vivo for antitumor activity after intraperitoneal administration against L1210(935)for % increase in life span at an optimal dose of 1 mg/kg/injection at 1 day schedule.; format: functional; conditions: Mus musculus, L1210, ip, 24 h; outline: as §1
P388 [25] = assay: Compound was evaluated in vivo for antitumor activity after intraperitoneal administration against P388 (1313) for mortality range at an optimal dose of 0.25 mg/kg/injection; format: functional, Mus musculus
P388 [26] = assay: Compound was evaluated in vivo for antitumor activity after intraperitoneal administration against P388/L-PAM(14) for tumor free survivors at an optimal dose of 0.2 mg/kg/injection at 1,2,3,4 day schedule.; format: functional, Mus musculus
L1210 [27] = assay: Compound was evaluated in vivo for antitumor activity after intraperitoneal administration against L1210(935) for mortality range at an optimal dose of 0.25 mg/kg/injection at 1,4,7,11day schedule.; format: functional, Mus musculus; outline: as §1
B16 [28] = assay: Compound was evaluated in vivo for antitumor activity against B16 melanoma after injecting the compound intravenously for total dose.; format: functional, Mus musculus; outline: as §3
[29] = Compound was evaluated in vivo for antitumor activity against mammary adenocarcinoma 16/C after injecting the compound intravenously for toxicity related death.; format: functional, Mus musculus; outline: as §3
L1210 [30] = assay: Compound was evaluated in vivo for antitumor activity after intraperitoneal administration against L1210(935) for tumor free survivors at an optimal dose of 0.25 mg/kg/injection at 1,4,7,11 day schedule.; format: functional, Mus musculus; outline: as §1

**Q.** With `CN(C)CCCNc1ncnc2c1C(=O)C(N1CC1)=C(N1CC1)C2=O` as the compound, how does the Total dose (L1210 [1]) read?
**A.** 1 mg/kg

**Q.** What about the “Change in body weight” value (L1210 [2]) of the same compound?
**A.** 0.4 g mouse-1

**Q.** What about the ILS at 0.2 mg/kg (L1210 [3]) of the same compound?
**A.** 27%

**Q.** And the Optimal dose [4]?
**A.** 0.36 mg/kg

**Q.** And the Toxicity [5]?
**A.** 0

**Q.** And the Mortality (P388 [6])?
**A.** 21 days

**Q.** What about the IC50 (L1210 [7]) of the same compound?
**A.** 0.00102 µg/mL and 2.7 nM

**Q.** What about the Optimal dose (P388 [8]) of the same compound?
**A.** 0.8 mg/kg

**Q.** What about the Tumor burden [9] of the same compound?
**A.** 7717 mg and 7748 mg

**Q.** What about the “Change in body weight” value (P388 [10]) of the same compound?
**A.** 1.3

**Q.** And the Optimal dose [11]?
**A.** 0.25 mg/kg

**Q.** What about the ILS at 0.25 mg/kg (L1210 [12]) of the same compound?
**A.** 18%

**Q.** And the “Median day of death” value (L1210 [13])?
**A.** 14

**Q.** What about the Total dose (B16 [14]) of the same compound?
**A.** 1.8 mg/kg

**Q.** What about the g/mouse (P388 [15]) of the same compound?
**A.** 0.9

**Q.** And the T/C [16]?
**A.** 0%

**Q.** What about the Tumor burden (B16 [17]) of the same compound?
**A.** 2002 mg and 3807 mg

**Q.** What about the “Change in body weight” value (L1210 [18]) of the same compound?
**A.** 0.6 g mouse-1

**Q.** What about the “Median day of death” value (P388 [19]) of the same compound?
**A.** 18.5

**Q.** What about the Total dose [20] of the same compound?
**A.** 0.5 mg/kg

**Q.** And the Mortality (P388 [21])?
**A.** 27 days

**Q.** And the Total dose (L1210 [22])?
**A.** 1 mg/kg

**Q.** And the ILS at 0.4 mg/kg (L1210 [23])?
**A.** 27%

**Q.** What about the ILS at 1 mg/kg (L1210 [24]) of the same compound?
**A.** 27%

**Q.** What about the Mortality (P388 [25]) of the same compound?
**A.** 27 days

**Q.** What about the Survivors (P388 [26]) of the same compound?
**A.** 0

**Q.** And the Mortality (L1210 [27])?
**A.** 14 days

**Q.** What about the Total dose (B16 [28]) of the same compound?
**A.** 0.6 mg/kg

**Q.** What about the Toxicity [29] of the same compound?
**A.** 0

**Q.** And the Toxicity related death [29]?
**A.** 0

**Q.** What about the Survivors (L1210 [30]) of the same compound?
**A.** 0
